In ChEMBL document CHEMBL1156795, “Rational design of 5-phenyl-3-isoxazolecarboxylic acid ethyl esters as growth inhibitors of Mycobacterium tuberculosis. a potent and selective series for further drug development” (J Med Chem, 2010):
In brackets after ≈: the same amount, converted by molar mass.

Tests used:
Type in all cases: functional
[1] = tested on: Mycobacterium tuberculosis; experiment: Antimycobacterial activity against isoniazid-resistant Mycobacterium tuberculosis H37Rv after 16 to 24 hrs by microplate alamar
Method in brief: (§1)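 MIC by MABA against Mtb strains resistant to isoniazid, rifampin or streptomycin. Values are averages of two to three independent experiments.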

[2] = tested on: Mycobacterium tuberculosis; experiment: Antimycobacterial activity against streptomycin-resistant Mycobacterium tuberculosis H37Rv after 16 to 24 hrs by microplate alamar; method in brief: as §1
[3] = tested on: Mycobacterium tuberculosis; experiment: Antimycobacterial activity against rifampin-resistant Mycobacterium tuberculosis H37Rv after 16 to 24 hrs by microplate alamar; method in brief: as §1

SMILES | MIC [1] [µM] | MIC [2] [µM] | MIC [3] [µM]
NNC(=O)c1ccncc1 [ISONIAZID] | > 128 | 0.5 (≈ 0.0686 µg/mL) | 0.4 (≈ 0.0549 µg/mL)
CCOC(=O)c1cc(-c2cccc(OCc3ccccc3Cl)c2)on1 | 1 (≈ 0.358 µg/mL) | 1 (≈ 0.358 µg/mL) | 1 (≈ 0.358 µg/mL)
CCOC(=O)c1cc(-c2cccc(OCc3c(F)cccc3F)c2)on1 | 1.1 (≈ 0.395 µg/mL) | 1.1 (≈ 0.395 µg/mL) | 1 (≈ 0.359 µg/mL)
CCOC(=O)c1cc(-c2cccc(OCc3cccc(Br)c3)c2)on1 | 1 (≈ 0.402 µg/mL) | 1 (≈ 0.402 µg/mL) | 1 (≈ 0.402 µg/mL)
CCOC(=O)c1cc(-c2cccc(OCc3cccc(C(F)(F)F)c3F)c2)on1 | 0.9 (≈ 0.368 µg/mL) | 1 (≈ 0.409 µg/mL) | 1 (≈ 0.409 µg/mL)
CCOC(=O)c1cc(-c2cccc(OCc3cccc(C(F)(F)F)c3)c2)on1 | 0.9 (≈ 0.352 µg/mL) | 0.9 (≈ 0.352 µg/mL) | 1 (≈ 0.391 µg/mL)
CN[C@@H]1[C@H](O[C@H]2[C@H](O[C@H]3[C@H](O)[C@@H](O)[C@H](N=C(N)N)[C@@H](O)[C@@H]3N=C(N)N)O[C@@H](C)[C@]2(O)C=O)O[C@@H](CO)[C@H](O)[C@H]1O [STREPTOMYCIN] | 0.4 (≈ 0.233 µg/mL) | > 32 | 0.2 (≈ 0.116 µg/mL)
CCOC(=O)c1cc(-c2cccc(OCc3cccc(F)c3F)c2)on1 | 1 (≈ 0.359 µg/mL) | 1 (≈ 0.359 µg/mL) | 1 (≈ 0.359 µg/mL)
CO[C@H]1/C=C/O[C@@]2(C)Oc3c(C)c(O)c4c(O)c(c(/C=N/N5CCN(C)CC5)c(O)c4c3C2=O)NC(=O)/C(C)=C\C=C\[C@H](C)[C@H](O)[C@@H](C)[C@@H](O)[C@@H](C)[C@H](OC(C)=O)[C@@H]1C [RIFAMPIN] | > 0.1 | > 0.1 | > 32
CCOC(=O)c1cc(-c2cccc(OCc3cc(F)ccc3F)c2)on1 | 1 (≈ 0.359 µg/mL) | 1.2 (≈ 0.431 µg/mL) | 1 (≈ 0.359 µg/mL)
